Reference: ChEMBL document CHEMBL2062453, “Lead optimization through VLAK protocol: new annelated pyrrolo-pyrimidine derivatives as antitumor agents” (2012)

Assays:
Type in all cases: functional
[1] = test system: NCI-H460; assay: Cytotoxicity against human NCI-H460 cells assessed as cell growth at 10 uM after 48 hrs by SRB assay relative to control; settings: NCI-H460, 48 h, read-out: Activity
[2] = test system: T47D; assay: Cytotoxicity against human T47D cells assessed as cell growth at 10 uM after 48 hrs by SRB assay relative to control; settings: read-out: Activity
Procedure, shortened: (§1)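 NCI single-dose primary screen across about 60 human tumour lines. Each line was inoculated and preincubated on microtiter plates, then exposed to one concentration of agent for 48 h. Growth is reported as percent growth (G%) of treated cells versus untreated control cells.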

[3] = test system: ACHN; assay: Cytotoxicity against human ACHN cells assessed as cell growth at 10 uM after 48 hrs by SRB assay relative to control; settings: read-out: Activity
Procedure, shortened: (§2)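 NCI primary screen of about 60 human tumour lines. Cells inoculated and preincubated, then a single test concentration added and cultures incubated 48 h. Result given as percent growth (G%) of treated versus untreated control cells.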

[4] = test system: TK-10; assay: Cytotoxicity against human TK10 cells assessed as cell growth at 10 uM after 48 hrs by SRB assay relative to control; settings: TK-10, 48 h, read-out: Activity; procedure, shortened: as §1
[5] = test system: PC-3; assay: Cytotoxicity against human PC3 cells assessed as cell growth at 10 uM after 48 hrs by SRB assay relative to control; settings: PC-3, 48 h, read-out: Activity
[6] = test system: SF-268; assay: Cytotoxicity against human SF268 cells assessed as cell growth at 10 uM after 48 hrs by SRB assay relative to control; settings: SF-268, 48 h, read-out: Activity
[7] = test system: SF-295; assay: Cytotoxicity against human SF295 cells assessed as cell growth at 10 uM after 48 hrs by SRB assay relative to control; settings: SF-295, 48 h, read-out: Activity
[8] = test system: IGROV-1; assay: Cytotoxicity against human IGROV1 cells assessed as cell growth at 10 uM after 48 hrs by SRB assay relative to control; settings: IGROV-1, 48 h, read-out: Activity; procedure, shortened: as §2
[9] = test system: NCI-H522; assay: Cytotoxicity against human NCI-H522 cells assessed as cell growth at 10 uM after 48 hrs by SRB assay relative to control; settings: NCI-H522, 48 h, read-out: Activity
[10] = test system: OVCAR-5; assay: Cytotoxicity against human OVCAR5 cells assessed as cell growth at 10 uM after 48 hrs by SRB assay relative to control; settings: OVCAR-5, 48 h, read-out: Activity
[11] = test system: CAKI-1; assay: Cytotoxicity against human Caki1 cells assessed as cell growth at 10 uM after 48 hrs by SRB assay relative to control; settings: CAKI-1, 48 h, read-out: Activity; procedure, shortened: as §2
[12] = test system: SN12C; assay: Cytotoxicity against human SN12C cells assessed as cell growth at 10 uM after 48 hrs by SRB assay relative to control; settings: read-out: Activity
[13] = test system: LOX IMVI; assay: Cytotoxicity against human LOXIMVI cells assessed as cell growth at 10 uM after 48 hrs by SRB assay relative to control; settings: read-out: Activity; procedure, shortened: as §2
[14] = test system: SR; assay: Cytotoxicity against human SR cells assessed as cell growth at 10 uM after 48 hrs by SRB assay relative to control; settings: read-out: Activity; procedure, shortened: as §1
[15] = test system: HOP-92; assay: Cytotoxicity against human HOP92 cells assessed as cell growth at 10 uM after 48 hrs by SRB assay relative to control; settings: HOP-92, 48 h, read-out: Activity; procedure, shortened: as §2
[16] = test system: DU-145; assay: Cytotoxicity against human DU145 cells assessed as cell growth at 10 uM after 48 hrs by SRB assay relative to control; settings: DU-145, 48 h, read-out: Activity; procedure, shortened: as §2
[17] = test system: MOLT-4; assay: Cytotoxicity against human MOLT4 cells assessed as cell growth at 10 uM after 48 hrs by SRB assay relative to control; settings: MOLT-4, 48 h, read-out: Activity
[18] = test system: SNB-19; assay: Cytotoxicity against human SNB19 cells assessed as cell growth at 10 uM after 48 hrs by SRB assay relative to control; settings: SNB-19, 48 h, read-out: Activity
[19] = test system: COLO 205; assay: Cytotoxicity against human COLO205 cells assessed as cell growth at 10 uM after 48 hrs by SRB assay relative to control; settings: COLO 205, 48 h, read-out: Activity; procedure, shortened: as §2
[20] = test system: MDA-MB-435; assay: Cytotoxicity against human MDA-MB-435 cells assessed as cell growth at 10 uM after 48 hrs by SRB assay relative to control; settings: MDA-MB-435, 48 h, read-out: Activity
[21] = test system: SK-MEL-28; assay: Cytotoxicity against human SK-MEL-28 cells assessed as cell growth at 10 uM after 48 hrs by SRB assay relative to control; settings: SK-MEL-28, 48 h, read-out: Activity
[22] = test system: EKVX; assay: Cytotoxicity against human EKVX cells assessed as cell growth at 10 uM after 48 hrs by SRB assay relative to control; settings: read-out: Activity; procedure, shortened: as §2
[23] = test system: UACC-257; assay: Cytotoxicity against human UACC257 cells assessed as cell growth at 10 uM after 48 hrs by SRB assay relative to control; settings: UACC-257, 48 h, read-out: Activity; procedure, shortened: as §1
[24] = test system: SF-539; assay: Cytotoxicity against human SF539 cells assessed as cell growth at 10 uM after 48 hrs by SRB assay relative to control; settings: SF-539, 48 h, read-out: Activity
[25] = test system: OVCAR-8; assay: Cytotoxicity against human OVCAR8 cells assessed as cell growth at 10 uM after 48 hrs by SRB assay relative to control; settings: OVCAR-8, 48 h, read-out: Activity
[26] = test system: MDA-MB-231; assay: Cytotoxicity against human MDA-MB-231 cells assessed as cell growth at 10 uM after 48 hrs by SRB assay relative to control; settings: MDA-MB-231, 48 h, read-out: Activity; procedure, shortened: as §2
[27] = test system: A498; assay: Cytotoxicity against human A498 cells assessed as cell growth at 10 uM after 48 hrs by SRB assay relative to control; settings: A498, 48 h, read-out: Activity; procedure, shortened: as §2
[28] = test system: 786-0; assay: Cytotoxicity against human 786-0 cells assessed as cell growth at 10 uM after 48 hrs by SRB assay relative to control; settings: 786-0, 48 h, read-out: Activity; procedure, shortened: as §2
[29] = test system: Hs-578T; assay: Cytotoxicity against human Hs578T cells assessed as cell growth at 10 uM after 48 hrs by SRB assay relative to control; settings: read-out: Activity; procedure, shortened: as §2
[30] = test system: M14; assay: Cytotoxicity against human M14 cells assessed as cell growth at 10 uM after 48 hrs by SRB assay relative to control; settings: M14, 48 h, read-out: Activity; procedure, shortened: as §2
[31] = test system: UO-31; assay: Cytotoxicity against human UO31 cells assessed as cell growth at 10 uM after 48 hrs by SRB assay relative to control; settings: UO-31, 48 h, read-out: Activity; procedure, shortened: as §1
[32] = test system: BT-549; assay: Cytotoxicity against human BT549 cells assessed as cell growth at 10 uM after 48 hrs by SRB assay relative to control; settings: BT-549, 48 h, read-out: Activity; procedure, shortened: as §2
[33] = test system: OVCAR-3; assay: Cytotoxicity against human OVCAR3 cells assessed as cell growth at 10 uM after 48 hrs by SRB assay relative to control; settings: OVCAR-3, 48 h, read-out: Activity
[34] = test system: HCT-15; assay: Cytotoxicity against human HCT15 cells assessed as cell growth at 10 uM after 48 hrs by SRB assay relative to control; settings: HCT-15, 48 h, read-out: Activity; procedure, shortened: as §2

Row | SMILES | growth at 10 µM [2] [%] | growth at 10 µM [3] [%] | growth at 10 µM [4] [%] | growth at 10 µM [6] [%] | growth at 10 µM [7] [%] | growth at 10 µM [8] [%] | growth at 10 µM [9] [%] | growth at 10 µM [10] [%] | growth at 10 µM [11] [%] | growth at 10 µM [12] [%] | growth at 10 µM [13] [%] | growth at 10 µM [16] [%] | growth at 10 µM [17] [%] | growth at 10 µM [18] [%] | growth at 10 µM [19] [%] | growth at 10 µM [20] [%] | growth at 10 µM [21] [%] | growth at 10 µM [22] [%] | growth at 10 µM [23] [%] | growth at 10 µM [24] [%] | also measured
1 | CCOC(=O)CCCn1c(C)c(C)c2c1N=C(SC)N1CC(=O)N=C21 | 95 | 110 | 135 | 132 | 113 | 98 | 97 | 125 | 108 | 110 | 101 | 149 | 98 | 108 | 132 | 122 | 114 | 104 | 111 | 95 | growth at 10 µM [1]: 110%; growth at 10 µM [5]: 103%; growth at 10 µM [14]: 119%; growth at 10 µM [15]: 89%; growth at 10 µM [25]: 113%; growth at 10 µM [26]: 112%; growth at 10 µM [27]: 115%; growth at 10 µM [28]: 113%; growth at 10 µM [29]: 120%; growth at 10 µM [30]: 106%; growth at 10 µM [31]: 81%; growth at 10 µM [32]: 119%; growth at 10 µM [33]: 162%; growth at 10 µM [34]: 108%
2 | CSC1=Nc2c(c(C)c(C)n2CCCC(=O)O)C2=NC(=O)CN12 | 103 | 108 | 121 | 114 | 122 | 101 | 94 | 117 | 112 | 115 | 93 | 118 | 103 | 107 | 137 | 119 | 110 | 105 | 120 | 86 | growth at 10 µM [1]: 105%; growth at 10 µM [5]: 98%; growth at 10 µM [14]: 122%; growth at 10 µM [15]: 92%; growth at 10 µM [25]: 111%; growth at 10 µM [26]: 100%; growth at 10 µM [27]: 86%; growth at 10 µM [28]: 109%; growth at 10 µM [29]: 114%; growth at 10 µM [30]: 110%; growth at 10 µM [31]: 88%; growth at 10 µM [32]: 105%; growth at 10 µM [33]: 113%; growth at 10 µM [34]: 114%
3 | CSC1=Nc2c(c(C)c(-c3ccccc3)n2CCCC(=O)O)C2=NC(=O)CN12 | 106 | 89 | 135 | 96 | 105 | 88 | 84 | 98 | 70 | 105 | 77 | 116 | 87 | 104 | 153 | 107 | 84 | 95 | 99 | 92 | growth at 10 µM [1]: 102%; growth at 10 µM [5]: 94%; growth at 10 µM [15]: 95%; growth at 10 µM [25]: 98%; growth at 10 µM [26]: 107%; growth at 10 µM [27]: 109%; growth at 10 µM [28]: 102%; growth at 10 µM [29]: 106%; growth at 10 µM [30]: 104%; growth at 10 µM [31]: 82%; growth at 10 µM [32]: 94%; growth at 10 µM [33]: 109%; growth at 10 µM [34]: 95%
4 | CSC1=Nc2c(c(C)c(-c3ccccc3)n2CCCCl)C2=NC(=O)CN12 | 72 | 88 | 105 | 77 | 43 | 48 | 56 | 86 | 58 | 86 | 50 | 95 | 51 | 81 | 79 | -31 | 56 | 54 | 84 | 62 | growth at 10 µM [5]: 69%; growth at 10 µM [14]: 13%; growth at 10 µM [15]: 65%; growth at 10 µM [25]: 88%; growth at 10 µM [26]: 65%; growth at 10 µM [27]: 47%; growth at 10 µM [28]: 78%; growth at 10 µM [29]: 85%; growth at 10 µM [30]: 31%; growth at 10 µM [31]: 57%; growth at 10 µM [32]: 61%; growth at 10 µM [33]: 85%; growth at 10 µM [34]: 65%
5 | CSC1=Nc2c(c(C)c(-c3ccccc3)n2CCCN2CCN(C)CC2)C2=NC(=O)CN12 | 80 | 90 | 127 | 88 | 110 | 92 | 85 | 99 | 92 | 96 | 93 | 101 | 79 | 96 | 91 | 105 | 103 | 96 | 100 | 86 | growth at 10 µM [1]: 101%; growth at 10 µM [14]: 70%; growth at 10 µM [25]: 93%; growth at 10 µM [26]: 82%; growth at 10 µM [27]: 93%; growth at 10 µM [28]: 98%; growth at 10 µM [29]: 75%; growth at 10 µM [30]: 100%; growth at 10 µM [31]: 78%; growth at 10 µM [33]: 96%; growth at 10 µM [34]: 102%
6 | CSC1=Nc2c(c(C)c(-c3ccccc3)n2CCCN2CCCCC2)C2=NC(=O)CC(C)N12 (stereo unspecified) | -2 | 67 | 49 | 66 | 39 | 23 | 36 | 83 | 67 | 45 | 42 | 48 | 68 | 20 | -87 | 26 | 43 | 42 | 41 | 79 | growth at 10 µM [1]: 38%; growth at 10 µM [14]: 2%; growth at 10 µM [25]: 45%; growth at 10 µM [26]: 70%; growth at 10 µM [27]: 81%; growth at 10 µM [28]: 80%; growth at 10 µM [29]: 11%; growth at 10 µM [30]: 60%; growth at 10 µM [31]: 57%; growth at 10 µM [33]: 24%; growth at 10 µM [34]: 81%
